Measured values gathered from unrelated publications.
Lines come from different studies, so protocols differ.
Target: Mitogen-activated protein kinase 1 (MAPK1, Homo sapiens, UniProt P28482)

N[C@@H]1CCN(c2nccc(-c3cnn4ncccc34)n2)C1  remaining binding (binding; 1 µM): 100%
FC(F)(F)Oc1cccc(-c2cnc3ccc(-c4ccncc4)nn23)c1  remaining binding (cell-free assay, competition with immobilised ligand; 5 µM): 100%
CSc1cccnc1N1CCN(Cc2nc3ccccc3[nH]2)CC1  remaining binding (cell-free assay, competition with immobilised ligand; 1 µM): 93%
Cc1cnc(Nc2ccc(C(=O)N3CCC(N4CCCC4)CC3)cc2)nc1-c1cc2ccccc2s1  remaining binding (binding, competition with immobilised ligand; 1 µM): 100%
COc1cnc(Nc2cccc(S(N)(=O)=O)c2)nc1N1CCN(c2ccccc2)CC1  remaining binding (binding, competition with immobilised ligand; 1 µM): 100%
CN(CCCC(F)(F)F)c1nccc(-c2cnn3ncccc23)n1  remaining binding (binding; 1 µM): 100%
CNC(=O)Nc1ccc2c(c1)[C@@]1(CC2)OC(=O)N(CC(=O)N(Cc2ccc(F)cc2)[C@@H](C)C(F)(F)F)C1=O  remaining binding (cell-free assay, competition with immobilised ligand; 1 µM): 91%
C[C@H]1CCN(c2nccc(-c3cnn4ncccc34)n2)C1  remaining binding (binding; 1 µM): 100%
O=C(c1ccc(Nc2ncc(Cl)c(-c3ccc(Cl)s3)n2)cc1)N1CCC(N2CCCC2)CC1  remaining binding (binding, competition with immobilised ligand; 1 µM): 100%
FC(F)(F)c1ccc2c(c1)nc(-c1cccnc1)n2C1CC1  remaining binding (cell-free assay, competition with immobilised ligand; 1 µM): 100%
Nc1ncc2c(n1)-c1c([nH]c3ccc(C#CC4CC4)cc13)CCCC2  remaining binding (binding, competition with immobilised ligand; 1 µM): 100%
CN(C)c1nccc(-c2cnn3ncccc23)n1  remaining binding (binding; 1 µM): 100%
O=C(c1ccc(Nc2ncc(Cl)c(-c3cc4ccccc4s3)n2)cc1)N1CCC(N2CCCC2)CC1  remaining binding (binding, competition with immobilised ligand; 1 µM): 100%
CCCOc1ccc([C@@H]2[C@@H](C(=O)O)[C@H](c3ccc4c(c3)OCO4)CN2CC(=O)Nc2c(CC)cccc2CC)cc1  remaining binding (cell-free assay, competition with immobilised ligand; 1 µM): 100%
c1cncc(-c2cccc(Nc3nccc(NC4CCCCC4)n3)c2)c1  remaining binding (binding, competition with immobilised ligand; 10 µM): 92%
CCCCN(CCCC)C(=O)CN1C[C@@H](c2cc(OC)c3c(c2)OCO3)[C@H](C(=O)O)[C@H]1CC(C)(C)CCC  remaining binding (cell-free assay, competition with immobilised ligand; 1 µM): 82.1%
O=C(Nc1c[nH]nc1C(=O)NC1CCNCC1)c1cc(F)cc(F)c1  remaining binding (binding, competition with immobilised ligand; 1 µM): 100%
CN(c1nccc(-c2cnn3ncccc23)n1)C1CC1  remaining binding (binding; 1 µM): 100%
C[C@H](c1cccc(C#N)c1)n1cc(Cl)cc(C(N)=O)c1=N  remaining binding (cell-free assay, competition with immobilised ligand; 1 µM): 93%
COc1ncc2cc3ccccc3nc2c1C#N  remaining binding (cell-free assay, competition with immobilised ligand; 5 µM): 100%
F[C@@H]1CCN(c2nccc(-c3cnn4ncccc34)n2)C1  remaining binding (binding; 1 µM): 100%
COc1cccc(CNC(=O)c2nc3scc(COCc4ccc(C(=O)O)cc4)c3c(=O)[nH]2)c1  remaining binding (cell-free assay, competition with immobilised ligand; 1 µM): 100%
